Results reported in ChEMBL document CHEMBL2169780, “Design and synthesis of neuroprotective methylthiazoles and modification as NO-chimeras for neurodegenerative therapy” (J Med Chem, 2012).
Active and inactive are the calls of the source. No cut-off for these calls is given here.

Legend:
[1] = Neuroprotective activity against oxygen-glucose deprivation-induced toxicity in Sprague-Dawley rat primary cortical neurons at 50 uM […] measured after 24 hrs by MTT assay relative to clomethiazole; format: functional, Cerebral cortex neuron
[2] = Half life of the compound in phosphate buffer at pH 7.4 by HPLC-UV analysis; format: physicochemical
In short: (§1)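 10 µM compound plus 10 µM internal standard in 100 mM phosphate buffer, pH 7.4, 2% DMSO final, held at room temperature in the autosampler. Repeated HPLC injections with UV detection at 254 nm and a C18 gradient. Parent-to-standard peak-area ratio divided by the time-zero value gives % remaining.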

[3] = Chemical stability of the compound in phosphate buffer at pH 7.4 after 5 days by HPLC-UV analysis; format: physicochemical; conditions: pH 7.4, 120 h; in short: as §1
[4] = test system: Brain; test: Drug uptake in C57BL/6 mouse brain assessed as [1-[beta-(4-Methyl-5-thiazolyl)ethanol]-4-(3-pyridinyl)]-1H-1,2,3-triazole level at 4.5 umol/kg, ip after 20 mins; format: ADME, organism-based; conditions: in vivo
In short: (§2)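 Male C57BL/6 mice, 8–10 weeks, dosed i.p. at 4.5 µmol/kg, four per drug. Brains taken 20 min later and extracted in cold acetonitrile/MeOH (1:1) with internal standard. Parent and metabolite quantified by LC-MS/MS in MRM mode against brain-matrix calibration of 1–100 ng/mL. Mean ± SEM, n=4.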

[5] = test system: Mus musculus; test: Procognitive activity in C57BL/6 mouse assessed as reversal of scopolamine-induced memory deficit at 4.5 umol/kg, ip administered 10 mins post scopolamine-challenge and 20 mins prior to training measured after 24 hrs by step-through passive avoidance test; format: functional, organism-based
In short: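 Male C57BL/6 mice, 8–10 weeks. Scopolamine 1.0 mg/kg i.p. given 30 min before training; drug at 4.5 µmol/kg i.p. given 20 min before training. At 24 h after training, latency to enter the dark compartment was recorded without shock. One-way ANOVA with Bonferroni test.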

[6] = Drug uptake in C57BL/6 mouse brain at 4.5 umol/kg, ip after 20 mins; format: ADME, organism-based; conditions: read-out: Drug uptake; in short: as §2
[7] = test system: Hippocampus; test: Neuroprotective activity against amyloid beta-induced long term potentiation impairment in human APP […] mutant and PS1 M146L mutant transgenic mouse hippocampal slice at 100 uM incubated for 5 mins by field excitatory post-synaptic potential analysis; format: functional, tissue-based
In short: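 APP/PS1 (line 6.2) hippocampal slices, 400 µm, kept at 29°C in oxygenated saline. CA1 fEPSPs recorded in stratum radiatum after a 15 min baseline at about 35% of maximal response. Compound at 100 µM perfused 5 min before theta-burst tetanus of the Schaffer collaterals. LTP analysed at 50–80 min by two-way ANOVA.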

[8] = Neuroprotective activity against oxygen-glucose deprivation-induced toxicity in Sprague-Dawley rat primary cortical neurons assessed as increase in cell survival at 50 uM […] measured after 24 hrs by MTT assay relative to vehicle-treated control; format: functional, Cerebral cortex neuron
[9] = test system: Cerebral cortex neuron; test: Activation of Gamma-aminobutyric acid type-A receptor in Sprague-Dawley rat primary cortical neurons assessed as inhibition of glutamate-induced cytotoxicity at 50 uM incubated for 1 hr prior to glutamate-challenge measured after 24 hrs by MTT assay in presence of picrotoxin; format: cell-based
[10] = test system: Cerebral cortex neuron; test: Activation of Gamma-aminobutyric acid type-A receptor in Sprague-Dawley rat primary cortical neurons assessed as inhibition of glutamate-induced cytotoxicity at 50 uM […] measured after 24 hrs by MTT assay; format: cell-based
[11] = test system: Brain; test: Drug uptake in C57BL/6 mouse brain assessed as beta-Phenyl-4-methyl-5-thiazoleethanol level at 4.5 umol/kg, ip after 20 mins; format: ADME, organism-based; conditions: in vivo; in short: as §2

Structure (SMILES): Cc1ncsc1C(CO)n1nncc1-c1cccnc1 (centres undefined)
- Activity [1]: 92.9%

Structure (SMILES): Cc1ncsc1C(OC(=O)C1(CO[N+](=O)[O-])CC1)c1ccccc1 (centres undefined)
- half-life [2]: 0.578 h

Structure (SMILES): Cc1ncsc1C(O)c1ccccc1 (centres undefined)
- Activity [1]: 94%

Structure (SMILES): Cc1ncsc1C(O)Cc1ccc(F)cc1 (centres undefined)
- Activity [1]: 101%

Structure (SMILES): Cc1ncsc1C(O)c1ccc(F)cc1 (centres undefined)
- Activity [1]: 36.8%

Structure (SMILES): Cc1ncsc1C(CO)c1ccc(-c2cccnc2)cc1 (centres undefined)
- Activity [1]: 25%

Structure (SMILES): Cc1ncsc1C(Cc1ccccc1)O[N+](=O)[O-] (centres undefined)
- Stability [3]: Stable

Structure (SMILES): Cc1ccc2c(c1)c1c(n2CCc2scnc2C)CCN(C)C1
- Activity [1]: 15.4%

Structure (SMILES): Cc1ncsc1C(c1ccccc1)n1cc(-c2ccncc2)nn1 (centres undefined)
- Activity [1]: 90.2%

Structure (SMILES): Cc1ncsc1C(CO[N+](=O)[O-])n1cc(-c2cccnc2)nn1 (centres undefined)
- Stability [3]: Stable
- Drug uptake [4]: 76.6 ng/mL
- Activity [5]: Active
- concentration at 20 min [6]: 2.1 ng/mL

Structure (SMILES): Cc1ncsc1C(O)Cc1ccccc1 (centres undefined)
- Activity [1]: 102%

Structure (SMILES): Cc1ncsc1C(c1ccc(F)cc1)n1cc(-c2cccnc2)nn1 (centres undefined)
- Activity [1]: 87.2%

Structure (SMILES): Cc1ncsc1C(c1ccccc1)n1cc(-c2cncn2C)nn1 (centres undefined)
- Activity [1]: 93.9%

Structure (SMILES): Cc1ncsc1C(c1ccccc1)n1cc(-c2cccnc2)nn1 (centres undefined)
- Activity [1]: 108%

Structure (SMILES): Cc1ncsc1C(c1ccccc1)n1cc(-c2ccccc2)nn1 (centres undefined)
- Activity [1]: 57.6%

Structure (SMILES): Cc1ncsc1CCCl [CLOMETHIAZOLE]
- Activity [7]: inactive
- Activity [8]: 30%

Structure (SMILES): Cc1ncsc1C(c1ccccc1)n1cc(-c2ccsc2)nn1 (centres undefined)
- Activity [1]: 62%

Structure (SMILES): Cc1ncsc1CCn1ccnn1
- Activity [1]: 51.5%

Structure (SMILES): Cc1ncsc1C(c1ccccc1)n1cc(Cc2ccccc2)nn1 (centres undefined)
- Activity [1]: 88.3%

Structure (SMILES): Cc1ncsc1C(CO)c1ccccc1 (centres undefined)
- Activity [9]: inactive
- Activity [1]: 99.6%
- concentration at 20 min [6]: 32.9 ng/mL
- Activity [10]: Active

Structure (SMILES): Cc1ncsc1C(CO[N+](=O)[O-])n1nncc1-c1cccnc1 (centres undefined)
- Stability [3]: Stable
- Activity [5]: Active

Structure (SMILES): Cc1ncsc1C(NC(=O)C1(CO[N+](=O)[O-])CC1)c1ccccc1 (centres undefined)
- Stability [3]: Stable

Structure (SMILES): Cc1ncsc1C(NC(=O)OCC1(CO[N+](=O)[O-])CC1)c1ccccc1 (centres undefined)
- Activity [7]: inactive
- Activity [5]: Active
- half-life [2]: 50 h

Structure (SMILES): Cc1ncsc1CCO
- Activity [1]: 14.11%

Structure (SMILES): Cc1ncsc1CCn1cc(-c2ccccc2)nn1
- Activity [1]: 53.9%

Structure (SMILES): NCc1cc(O)no1
- Activity [9]: inactive
- Activity [10]: Active

Structure (SMILES): COC(c1ccccc1)c1scnc1C (centres undefined)
- Activity [1]: 110.2%

Structure (SMILES): Cc1ncsc1C(CO)n1cc(-c2cccnc2)nn1 (centres undefined)
- Activity [9]: inactive
- Activity [1]: 107.3%
- concentration at 20 min [6]: 56.4 ng/mL
- Activity [10]: Active

Structure (SMILES): Cc1ncsc1CCn1cc(-c2cccnc2)nn1
- Activity [9]: inactive
- Activity [1]: 99.6%

Structure (SMILES): Cc1ncsc1C(CO[N+](=O)[O-])c1ccccc1 (centres undefined)
- Stability [3]: Stable
- Activity [7]: Active
- Activity [5]: Active
- concentration at 20 min [6]: 9.5 ng/mL
- Drug uptake [11]: 9.5 ng/mL

Structure (SMILES): Cc1ncsc1C(OC(=O)C1(C)CC1)c1ccccc1 (centres undefined)
- half-life [2]: 6.33 h

Structure (SMILES): Cc1ncsc1C(CO[N+](=O)[O-])c1ccc(F)cc1 (centres undefined)
- Stability [3]: Stable
- Activity [5]: Active

Structure (SMILES): Cc1ncsc1C(c1ccccc1)n1cc(-c2cncc(O)c2)nn1 (centres undefined)
- Activity [1]: 104%

Structure (SMILES): Cc1ncsc1C(OCCOCCO)c1ccccc1 (centres undefined)
- Activity [9]: inactive
- Activity [1]: 114.1%
- Activity [10]: Active

Structure (SMILES): Cc1ncsc1C(OCCOCCO[N+](=O)[O-])c1ccccc1 (centres undefined)
- Stability [3]: Stable
- Activity [5]: Active

Structure (SMILES): Cc1ncsc1C(c1ccccc1)n1cc(-c2ccccn2)nn1 (centres undefined)
- Activity [1]: 50.9%

Structure (SMILES): Cc1ncsc1C(c1ccccc1)n1ccnn1 (centres undefined)
- Activity [1]: 58.1%

Structure (SMILES): Cc1ncsc1C(CO)c1ccc(F)cc1 (centres undefined)
- Activity [1]: 98.9%

Structure (SMILES): Cc1ncsc1C(NC(=O)OCCCCO[N+](=O)[O-])c1ccccc1 (centres undefined)
- Stability [3]: Stable
- Activity [5]: Active

Structure (SMILES): Cc1ncsc1C(O)c1ccc(Cl)cc1 (centres undefined)
- Activity [1]: 25%
